Assay results as given in ChEMBL document CHEMBL3232713, “Synthesis, antiproliferative and anti-dengue virus evaluations of 2-aroyl-3-arylquinoline derivatives” (Eur J Med Chem, 2014).
Activity calls are given as the source filed them. The calls are words filed in the database; no cut-off is given here.

Columns and labels:
[1] = Cytotoxicity against human HuH7 cells assessed as cell viability at 20 uM after 3 days by XTT assay; assay type: cell-based, Huh-7; conditions: read-out: Activity
dengue virus type 2 [2] = assay: Antiviral activity against DENV2 16681 infected in human Huh-7 cells at 5 uM after 3 days by luciferase reporter gene assay; assay type: functional; conditions: Dengue virus, 16681, Huh-7, 72 h
[3] = Cytotoxicity against human HuH7 cells assessed as cell viability at 100 uM after 3 days by XTT assay; assay type: cell-based, Huh-7; conditions: read-out: Activity
dengue virus type 2 [4] = assay: Antiviral activity against DENV2 16681 infected in human Huh-7 cells after 3 days by luciferase reporter gene assay; assay type: functional, organism-based; conditions: Dengue virus, 16681, Huh-7, 72 h
[5] = Cytotoxicity against human HuH7 cells assessed as cell viability after 3 days by XTT assay; assay type: cell-based, Huh-7
[6] = Selectivity index, ratio of CC50 for human HuH7 cells to IC50 for DENV2 16681; assay type: functional, Huh-7
dengue virus type 2 [7] = assay: Antiviral activity against DENV2 16681 infected in human Huh-7 cells at 20 uM after 3 days by luciferase reporter gene assay; assay type: functional; conditions: Dengue virus, 16681, Huh-7, 72 h
dengue virus type 2 [8] = assay: Antiviral activity against DENV2 16681 infected in human Huh-7 cells assessed as reduction of viral NS2B protein expression at 5 to 20 uM after 3 days by Western blot analysis; assay type: functional, organism-based
Outline: (§1)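 Huh-7-DV-Fluc cells exposed 3 days to compound at 5 and 20 µM, or 5–40 µM for dose series, 0.1% DMSO mock; lysates immunoblotted with rabbit polyclonal anti-NS2B (1:3000), GAPDH (1:10000) as loading control.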

dengue virus type 2 [9] = assay: Antiviral activity against DENV2 16681 infected in human Huh-7 cells assessed as reduction of viral NS5 mRNA expression at 5 to 20 uM after 3 days by RT-PCR analysis; assay type: functional, organism-based
Outline: (§2)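 Huh-7-DV-Fluc cells treated 3 days with compound at 5 and 20 µM (dose series 5–40 µM), 0.1% DMSO mock; total RNA extracted, DENV2 RNA quantified by RT-qPCR normalized to cellular GAPDH mRNA; mean ± SD of triplicate experiments.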

A549 = assay: Antiproliferative activity against human A549 cells after 3 days by XTT assay; assay type: functional, cell-based; conditions: A549, 72 h
[10] = Antiproliferative activity against human HuH7 cells after 3 days by XTT assay; assay type: functional, cell-based; conditions: Huh-7, 72 h
MDA-MB-231 [11] = assay: Antiproliferative activity against human MDA-MB-231 cells after 3 days by XTT assay; assay type: functional, cell-based; conditions: MDA-MB-231, 72 h
[12] = Antiproliferative activity against human H1299 cells after 3 days by XTT assay; assay type: functional, cell-based; conditions: NCI-H1299, 72 h
MCF7 = assay: Antiproliferative activity against human MCF7 cells after 3 days by XTT assay; assay type: functional, cell-based; conditions: MCF7, 72 h
dengue virus type 2 [13] = assay: Antiviral activity against DENV2 16681 infected in human Huh-7 cells assessed as reduction of viral NS2B protein expression after 3 days by Western blot analysis; assay type: functional, organism-based; outline: as §1
dengue virus type 2 [14] = assay: Antiviral activity against DENV2 16681 infected in human Huh-7 cells assessed as reduction of viral NS5 mRNA expression after 3 days by RT-PCR analysis; assay type: functional, organism-based; outline: as §2
MDA-MB-231 [15] = assay: Growth inhibition of human MDA-MB-231 cells; assay type: functional
[16] = Growth inhibition of human Hep3B cells; assay type: functional, Hep 3B2
dengue virus type 2 [17] = assay: Antiviral activity against DENV2 by cell based assay; assay type: functional, organism-based
West Nile virus = assay: Antiviral activity against West Nile virus by cell based assay; assay type: functional, organism-based

| SMILES | viability at 72 h, 20 µM [1] | inhibition at 5 µM (dengue virus type 2 [2]) | viability at 72 h, 100 µM [3] | inhibition at 20 µM (dengue virus type 2 [7]) | IC50 [10] | IC50 (MDA-MB-231 [11]) | further results |
| --- | --- | --- | --- | --- | --- | --- | --- |
| NC(=O)c1ncn([C@@H]2O[C@H](CO)[C@@H](O)[C@H]2O)n1 [RIBAVIRIN] | 71.4% | 32% | 26.8% | 67.5% |  |  | IC50 (dengue virus type 2 [4]): 12.6 µM; CC50 at 72 h [5]: 56.3 µM; Ratio CC50/IC50 [6]: 4.47 |
| COc1ccc(-c2cc3cc(F)ccc3nc2C(=O)c2ccccc2)cc1 | 96% | 7.24% | 89.7% | 5.11% |  |  |  |
| OC(c1ccccc1)c1nc2ccccc2cc1-c1ccc(F)cc1 (stereo not given) | 109% | 13.1% | 90.9% | 10.2% |  |  |  |
| O=C(c1ccccc1)c1nc2ccccc2cc1-c1ccc(F)cc1 | 74.8% | 20.1% | 45.9% | 14.1% |  |  |  |
| COc1ccc(-c2cc3ccccc3nc2C(O)c2ccc(OC)cc2)cc1 (stereo not given) | 71.1% | 33.5% | 31.9% | 58.5% |  |  | Activity (dengue virus type 2 [8]): Active; IC50 (dengue virus type 2 [4]): 18.2 µM; CC50 at 72 h [5]: 63.1 µM; Ratio CC50/IC50 [6]: 3.47; Activity (dengue virus type 2 [9]): Active |
| O=C(c1ccc(OCCN2CCCC2)cc1)c1nc2ccccc2cc1-c1ccc(OCCN2CCCC2)cc1 | 15.5% |  | 16.6% |  | 8.68 µM | 8.42 µM | IC50 (A549): 7.38 µM; IC50 [12]: 5.68 µM; IC50 (MCF7): 4.59 µM |
| COc1ccc(-c2cc3ccccc3nc2C(=O)c2cc(OC)c(OC)c(OC)c2)cc1 | 74.1% |  | 35.1% |  | > 10 µM | > 10 µM | IC50 (A549): > 10 µM; IC50 [12]: > 10 µM; IC50 (MCF7): > 10 µM |
| O=C(c1ccccc1)c1nc2ccc(F)cc2cc1-c1ccc(F)cc1 | 96.3% | 32.1% | 75.1% | 9.13% |  |  |  |
| COc1ccc(C(=O)c2nc3ccccc3cc2-c2ccc(OC)cc2)cc1 | 96.1% | 10.1% | 68.2% | 14.1% |  |  |  |
| COc1ccc(-c2cc3cc(OC)ccc3nc2C(=O)c2ccccc2)cc1 | 87.6% | 36.2% | 84.3% | 53.1% |  |  | IC50 (dengue virus type 2 [4]): 17.4 µM; CC50 at 72 h [5]: > 100 µM; Ratio CC50/IC50 [6]: >5.76 |
| O=C(c1ccc(OCCN2CCCCC2)cc1)c1nc2ccccc2cc1-c1ccc(OCCN2CCCCC2)cc1 | 18.4% |  | 15.8% |  | 6.59 µM | 7.99 µM | IC50 (A549): 6.53 µM; IC50 [12]: 6.18 µM; IC50 (MCF7): 4.66 µM |
| O=C(c1ccc(O)cc1)c1nc2ccccc2cc1-c1ccc(O)cc1 | 90.3% | 38.7% | 65.1% | 62.1% |  |  | Activity (dengue virus type 2 [8]): Active; Activity (dengue virus type 2 [13]): Dose-dependent effect; IC50 (dengue virus type 2 [4]): 13.2 µM; CC50 at 72 h [5]: > 100 µM; Ratio CC50/IC50 [6]: >7.6; Activity (dengue virus type 2 [9]): Active; Activity (dengue virus type 2 [14]): Dose-dependent effect |
| CN(C)CCCOc1ccc(C(=O)c2nc3ccccc3cc2-c2ccc(OCCCN(C)C)cc2)cc1 | 17.6% |  | 19.2% |  | 6.44 µM | 7.14 µM | IC50 (A549): 6.35 µM; IC50 [12]: 4.98 µM; IC50 (MCF7): 4.47 µM |
| O=C(c1ccc(O)cc1)c1nc2ccccc2cc1-c1ccc(OCCN2CCCCC2)cc1 | 77.5% |  | 19.5% |  | > 10 µM | > 10 µM | IC50 (A549): > 10 µM; IC50 [12]: > 10 µM; IC50 (MCF7): > 10 µM |
| O=C(c1ccc(O)cc1)c1nc2ccccc2cc1-c1ccc(OCCN2CCCC2)cc1 | 91% |  | 18.1% |  | > 10 µM | > 10 µM | IC50 (A549): > 10 µM; IC50 [12]: > 10 µM; IC50 (MCF7): > 10 µM |
| CN(C)CCCOc1ccc(-c2cc3ccccc3nc2C(=O)c2ccc(O)cc2)cc1 | 80.4% |  | 16.8% |  | > 10 µM | > 10 µM | IC50 (A549): > 10 µM; IC50 [12]: > 10 µM; IC50 (MCF7): > 10 µM |
| CC[C@@]1(O)C(=O)OCc2c1cc1n(c2=O)Cc2cc3c(CN(C)C)c(O)ccc3nc2-1 [TOPOTECAN] |  |  |  |  | 8.61 µM | < 0.1 µM |  |
| Fc1ccc2nc(-c3ccc(OCCN4CCCCC4)cc3)c(-c3ccc(OCCN4CCCCC4)cc3)cc2c1 |  |  |  |  |  |  | GI50 (MDA-MB-231 [15]): 0.72 µM; GI50 [16]: 0.71 µM |
| COc1ccc(-c2cc3ccccc3nc2C(O)c2ccccc2)cc1 (stereo not given) | 96.6% | 45.3% | 68.1% | 65.1% |  |  | Activity (dengue virus type 2 [8]): Active; Activity (dengue virus type 2 [13]): Dose-dependent effect; IC50 (dengue virus type 2 [4]): 12.6 µM; CC50 at 72 h [5]: > 100 µM; Ratio CC50/IC50 [6]: >7.96; Activity (dengue virus type 2 [9]): Active; Activity (dengue virus type 2 [14]): Dose-dependent effect |
| COc1ccc(-c2cc3cc(OC)ccc3nc2C(O)c2ccccc2)cc1 (stereo not given) | 87.7% | 38% | 26% | 61.2% |  |  | Activity (dengue virus type 2 [8]): Active; IC50 (dengue virus type 2 [4]): 14.1 µM; CC50 at 72 h [5]: 68.9 µM; Ratio CC50/IC50 [6]: 4.87; Activity (dengue virus type 2 [9]): Active |
| CCOc1ccc2nc(C)cc(Nc3ccc(OCc4ccccc4Cl)cc3)c2c1 |  |  |  |  |  |  | IC50 (dengue virus type 2 [17]): 5 µM; IC50 (West Nile virus): 1.9 µM |
| COc1ccc(-c2cc3ccccc3nc2C(=O)c2ccccc2)cc1 | 93.1% | 3.12% | 87.8% | 6.93% |  |  |  |
| COc1ccc(-c2cc3cc(F)ccc3nc2C(O)c2ccccc2)cc1 (stereo not given) | 87.4% | 16.1% | 30.7% | 19.1% |  |  |  |
| COc1ccc(-c2cc3ccccc3nc2C(O)c2cc(OC)c(OC)c(OC)c2)cc1 (stereo not given) | 93.6% | 22.3% | 62.5% | 38.2% |  |  |  |
| OC(c1ccccc1)c1nc2ccc(F)cc2cc1-c1ccc(F)cc1 (stereo not given) | 129% | 22.2% | 92.3% | 23.1% |  |  |  |
